Test results from ChEMBL document CHEMBL1138032, “New 2',6'-dimethyl-L-tyrosine (Dmt) opioid peptidomimetics based on the Aba-Gly scaffold. Development of unique mu-opioid receptor ligands” (J Med Chem, 2006).
Square brackets hold non-standard residues; d marks the D form. Peptide text beside a SMILES is read from it. * marks the point of attachment. Dmt = Cc1cc(O)cc(C)c1C[C@H](N)C(=O)O; Tic = O=C(O)[C@@H]1Cc2ccccc2CN1; NHBn = c1ccc(CN*)cc1; NHPh = c1ccc(N*)cc1

Experiments:
[1] = biological target: Delta-type opioid receptor (Mus musculus) (UniProt P32300); experiment: (§1) Agonist activity at delta opioid receptor by mouse vas deferens assay; type: functional, tissue-based
Summary of the method: (§2)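 Isolated mouse vas deferens was field-stimulated with supramaximal bipolar rectangular pulses. Agonism was read as inhibition of the electrically evoked twitch, referenced to deltorphin C. IC50 came from dose-response curves over at least six experiments on fresh tissue.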

[2] = biological target: Delta-type opioid receptor (Mus musculus, UniProt P32300); experiment: as §1; type: functional, tissue-based; summary of the method: as §2
Mu-type opioid receptor = Mu-type opioid receptor (Cavia porcellus, UniProt P97266); experiment: Agonist activity at mu opioid receptor by guinea pig ileum assay; type: functional, tissue-based
Summary of the method: as §2, with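 “Myenteric plexus–longitudinal muscle from male guinea pig ileum” for “Isolated mouse vas deferens”, “dermorphin.” for “deltorphin C.”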

[3] = biological target: Delta-type opioid receptor (Mus musculus) (UniProt P32300); experiment: Activity at delta opioid receptor by mouse vas deferens assay; type: functional, tissue-based; conditions: filed as partial agonist; summary of the method: as §2
[4] = biological target: Opioid receptors; mu & delta (Homo sapiens) (UniProt P41143+P35372); experiment: Selectivity for delta opioid receptor over mu opioid receptor; type: protein assay
Summary of the method: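 Non-specific binding was set with 2 μM unlabeled peptide. Five to eight peptide doses were run in duplicate, with independent repeats on different preparations. Samples were filtered on 0.1% polyethylenimine-soaked glass fiber filters and washed thrice with ice-cold buffered BSA. Ki was derived by Cheng–Prusoff.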

Sequence of Delta-type opioid receptor (P32300 whole entry): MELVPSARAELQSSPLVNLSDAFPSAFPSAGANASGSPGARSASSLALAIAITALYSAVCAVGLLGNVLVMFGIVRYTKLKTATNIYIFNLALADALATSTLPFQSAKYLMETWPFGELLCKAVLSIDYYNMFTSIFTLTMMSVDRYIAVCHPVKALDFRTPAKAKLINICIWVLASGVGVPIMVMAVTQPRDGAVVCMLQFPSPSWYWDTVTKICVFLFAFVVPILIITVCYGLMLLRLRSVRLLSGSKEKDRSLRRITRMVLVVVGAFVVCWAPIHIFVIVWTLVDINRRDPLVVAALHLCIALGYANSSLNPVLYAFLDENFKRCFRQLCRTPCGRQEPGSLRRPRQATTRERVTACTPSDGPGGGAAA
Sequence of Delta-type opioid receptor (Mus musculus) (P32300 whole entry): as above
Sequence of Mu-type opioid receptor (P97266 whole entry): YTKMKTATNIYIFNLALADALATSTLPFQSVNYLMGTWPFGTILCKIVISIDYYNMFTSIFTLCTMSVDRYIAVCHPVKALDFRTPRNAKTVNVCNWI
Sequence of Opioid receptors; mu & delta (Homo sapiens) (P35372 whole entry, looked up): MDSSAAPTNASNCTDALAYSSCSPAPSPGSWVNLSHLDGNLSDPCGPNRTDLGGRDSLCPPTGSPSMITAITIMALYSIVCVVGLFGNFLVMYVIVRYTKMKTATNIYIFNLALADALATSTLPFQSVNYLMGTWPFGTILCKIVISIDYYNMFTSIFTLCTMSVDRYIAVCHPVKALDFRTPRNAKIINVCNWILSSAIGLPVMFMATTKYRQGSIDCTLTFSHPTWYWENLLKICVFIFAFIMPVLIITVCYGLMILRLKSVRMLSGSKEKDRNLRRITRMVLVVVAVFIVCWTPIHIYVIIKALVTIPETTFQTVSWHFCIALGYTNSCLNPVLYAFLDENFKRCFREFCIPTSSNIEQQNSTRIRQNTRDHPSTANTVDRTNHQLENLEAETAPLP
Sequence of Opioid receptors; mu & delta (Homo sapiens) (P41143 whole entry, looked up): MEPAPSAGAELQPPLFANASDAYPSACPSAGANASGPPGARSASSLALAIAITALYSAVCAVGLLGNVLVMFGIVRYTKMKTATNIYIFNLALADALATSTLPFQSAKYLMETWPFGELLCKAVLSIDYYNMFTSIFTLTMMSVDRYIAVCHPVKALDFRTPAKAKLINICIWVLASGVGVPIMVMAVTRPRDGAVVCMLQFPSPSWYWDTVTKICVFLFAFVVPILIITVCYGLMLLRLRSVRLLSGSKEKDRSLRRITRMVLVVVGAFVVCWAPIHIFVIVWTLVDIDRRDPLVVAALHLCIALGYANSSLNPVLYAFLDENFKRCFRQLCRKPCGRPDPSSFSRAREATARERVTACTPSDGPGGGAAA

`Cc1cc(O)cc(C)c1C[C@H](N)C(=O)N[C@H]1Cc2ccccc2CN(CC(=O)Nc2ccccc2)C1=O` showed a %max [1] of 40%, an IC50 [2] of 650 nM and an IC50 (Mu-type opioid receptor) of 95 nM. The Activity [3] was “Partial agonist”.
`Cc1cc(O)cc(C)c1C[C@H](N)C(=O)N[C@H]1Cc2ccccc2CN(Cc2nc3ccccc3[nH]2)C1=O` gave a %max [1] of 40%, an IC50 [2] of 2700 nM and an IC50 (Mu-type opioid receptor) of 231 nM. The Activity [3] was “Partial agonist”.
`Cc1cc(O)cc(C)c1C[C@H](N)C(=O)N1Cc2ccccc2C[C@H]1C(=O)NCC(=O)Nc1ccccc1` (H-[Dmt]-[Tic]-Gly-NHPh) was tested, and the IC50 [2] was 3.02 nM, the IC50 (Mu-type opioid receptor) was 2.57 nM and the Selectivity ratio [4] was 3.6.
Work on `Cc1cc(O)cc(C)c1C[C@H](N)C(=O)N[C@H]1Cc2ccccc2CN(CC(=O)NCc2ccccc2)C1=O` yielded an IC50 [2] of 830 nM and an IC50 (Mu-type opioid receptor) of 51 nM.
In the case of `Cc1cc(O)cc(C)c1C[C@H](N)C(=O)N1Cc2ccccc2C[C@H]1C(=O)NCC(=O)NCc1ccccc1` (H-[Dmt]-[Tic]-Gly-NHBn), the IC50 (Mu-type opioid receptor) is reported as 2.69 nM and the Selectivity ratio [4] is reported as 5.3.
